ChEMBL document CHEMBL4765238, “Structure-Based Discovery and Optimization of Benzo[ d]isoxazole Derivatives as Potent and Selective BET Inhibitors for Potential Treatment of Castration-Resistant Prostate Cancer (CRPC)” (J Med Chem, 2018)
pIC50: −log10 of the molar value. Calls of active or inactive are those of the source. The calls are words filed in the database; no cut-off is given here.

Columns and labels:
[1] = molecular target: Bromodomain-containing protein 4 (Homo sapiens, UniProt O60885); experiment: Binding affinity to human recombinant His6-tagged BRD4 bromodomain 1 (N44 to E168 residues) expressed in Escherichia coli BL21 (DE3) cells assessed as change in melting temperature at 200 uM incubated for 30 mins by SYPRO orange dye based thermal shift assay
How it was run: (§1)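 Thermal shift assay measuring change in melting temperature of each isolated bromodomain module in the presence of compound versus without.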

CWR22R [2] = experiment: Antiproliferative activity against AR-positive human 22Rv1 cells assessed as reduction in cell viability incubated for 96 hrs by cell-titer glo assay; type: functional, cell-based; conditions: 22Rv1, 96 h
How it was run: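 Prostate cancer cells treated across a concentration range; viability read by CellTiter-Glo luminescence; experiments in triplicate; IC50 derived from the dose–response curves.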

[3] = molecular target: Bromodomain-containing protein 3 (Homo sapiens) (UniProt Q15059); experiment: Binding affinity to human recombinant His6-tagged BRD3 bromodomain 1 (P24 to E144 residues) expressed in Escherichia coli BL21 (DE3) cells assessed as change in melting temperature at 200 uM incubated for 30 mins by SYPRO orange dye based thermal shift assay; how it was run: as §1
Sequence of Bromodomain-containing protein 3 (Homo sapiens) (Q15059 2-726 limits assumed): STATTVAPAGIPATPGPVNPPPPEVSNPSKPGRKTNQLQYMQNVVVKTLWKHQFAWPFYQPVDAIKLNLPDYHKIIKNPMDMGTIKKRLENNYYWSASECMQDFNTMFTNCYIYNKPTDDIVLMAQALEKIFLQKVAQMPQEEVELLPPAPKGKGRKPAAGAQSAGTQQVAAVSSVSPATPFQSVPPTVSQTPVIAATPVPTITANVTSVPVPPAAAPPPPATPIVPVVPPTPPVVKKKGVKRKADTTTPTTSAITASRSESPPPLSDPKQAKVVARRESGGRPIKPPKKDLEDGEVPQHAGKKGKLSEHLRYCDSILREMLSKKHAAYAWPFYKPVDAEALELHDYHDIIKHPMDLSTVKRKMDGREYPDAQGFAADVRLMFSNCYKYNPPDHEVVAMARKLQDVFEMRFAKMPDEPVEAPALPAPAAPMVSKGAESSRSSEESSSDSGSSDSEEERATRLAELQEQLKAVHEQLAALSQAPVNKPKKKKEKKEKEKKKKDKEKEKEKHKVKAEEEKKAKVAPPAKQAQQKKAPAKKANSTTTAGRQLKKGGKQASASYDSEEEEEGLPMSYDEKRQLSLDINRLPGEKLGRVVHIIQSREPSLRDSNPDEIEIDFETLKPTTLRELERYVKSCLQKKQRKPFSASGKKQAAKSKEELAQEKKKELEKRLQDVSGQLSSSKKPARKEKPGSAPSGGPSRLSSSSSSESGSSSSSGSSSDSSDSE

[4] = molecular target: T1, Bromodomain-containing protein 9 (Homo sapiens) (UniProt Q9H8M2); experiment: Binding affinity to human recombinant His6-tagged BRD9 (L14 to Q134 residues) expressed in Escherichia coli BL21 (DE3) cells assessed as change in melting temperature at 200 uM incubated for 30 mins by SYPRO orange dye based thermal shift assay; how it was run: as §1
T1 sequence (whole entry): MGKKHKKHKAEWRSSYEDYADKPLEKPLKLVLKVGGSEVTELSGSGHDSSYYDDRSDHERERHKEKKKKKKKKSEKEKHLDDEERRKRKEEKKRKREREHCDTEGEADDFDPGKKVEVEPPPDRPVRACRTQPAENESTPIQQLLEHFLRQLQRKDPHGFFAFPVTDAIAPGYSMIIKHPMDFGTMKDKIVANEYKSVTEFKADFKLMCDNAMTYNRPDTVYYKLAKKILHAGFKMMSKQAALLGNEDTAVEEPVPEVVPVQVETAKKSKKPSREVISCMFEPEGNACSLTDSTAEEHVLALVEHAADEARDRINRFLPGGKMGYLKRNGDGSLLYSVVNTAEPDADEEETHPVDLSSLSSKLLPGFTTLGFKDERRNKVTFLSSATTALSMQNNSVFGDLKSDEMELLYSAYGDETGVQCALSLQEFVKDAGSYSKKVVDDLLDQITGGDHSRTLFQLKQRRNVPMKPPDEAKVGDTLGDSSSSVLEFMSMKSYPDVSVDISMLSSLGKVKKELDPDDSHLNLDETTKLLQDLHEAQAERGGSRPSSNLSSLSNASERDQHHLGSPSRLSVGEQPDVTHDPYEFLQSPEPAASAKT

[5] = molecular target: Histone acetyltransferase KAT2B (Homo sapiens) (UniProt Q92831); experiment: Binding affinity to human recombinant His6-tagged PCAF (G715 to D831 residues) expressed in Escherichia coli BL21 (DE3) cells assessed as change in melting temperature at 200 uM incubated for 30 mins by SYPRO orange dye based thermal shift assay; how it was run: as §1
Sequence of Histone acetyltransferase KAT2B (Homo sapiens) (Q92831 whole entry, looked up, the tested form may be a part): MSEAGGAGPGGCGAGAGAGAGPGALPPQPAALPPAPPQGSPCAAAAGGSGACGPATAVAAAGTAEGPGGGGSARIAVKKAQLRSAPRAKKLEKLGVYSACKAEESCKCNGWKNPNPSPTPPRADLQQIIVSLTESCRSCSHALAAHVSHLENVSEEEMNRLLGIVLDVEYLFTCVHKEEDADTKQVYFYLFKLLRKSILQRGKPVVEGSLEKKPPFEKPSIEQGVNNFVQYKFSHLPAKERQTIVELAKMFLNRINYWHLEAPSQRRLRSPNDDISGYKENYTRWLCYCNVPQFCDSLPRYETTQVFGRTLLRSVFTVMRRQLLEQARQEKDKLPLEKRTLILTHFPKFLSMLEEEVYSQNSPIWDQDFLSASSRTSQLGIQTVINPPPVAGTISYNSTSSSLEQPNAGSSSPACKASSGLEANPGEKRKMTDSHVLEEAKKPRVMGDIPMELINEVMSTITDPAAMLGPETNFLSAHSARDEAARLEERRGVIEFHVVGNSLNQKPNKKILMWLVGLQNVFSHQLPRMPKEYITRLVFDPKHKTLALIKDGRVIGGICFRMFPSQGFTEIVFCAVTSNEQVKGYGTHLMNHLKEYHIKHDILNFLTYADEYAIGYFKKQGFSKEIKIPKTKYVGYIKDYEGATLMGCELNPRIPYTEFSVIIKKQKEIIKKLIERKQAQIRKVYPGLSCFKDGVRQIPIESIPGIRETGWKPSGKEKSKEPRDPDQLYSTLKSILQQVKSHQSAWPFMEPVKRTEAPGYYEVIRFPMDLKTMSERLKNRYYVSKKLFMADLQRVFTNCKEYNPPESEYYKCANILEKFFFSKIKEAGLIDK

[6] = molecular target: Bromodomain testis-specific protein (Homo sapiens) (UniProt Q58F21); experiment: Binding affinity to human recombinant His6-tagged BRDT bromodomain 1 (N21 to E137 residues) expressed in Escherichia coli BL21 (DE3) cells assessed as change in melting temperature at 200 uM incubated for 30 mins by SYPRO orange dye based thermal shift assay; how it was run: as §1
[7] = Cmax in Sprague-Dawley rat at 2 mg/kg, iv by LC/MS analysis; type: ADME, organism-based; set-up: route intravenous, dose 2 mg/kg; conditions: in vivo
How it was run: (§2)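 Sprague-Dawley rats dosed iv at 2 mg/kg (a separate oral arm received 10 mg/kg); plasma exposure parameters derived from the concentration–time profile.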

VCaP [8] = experiment: Inhibition of BET bromodomain in human VCaP cells assessed as suppression of ERG mRNA expression at 5 uM incubated for 48 hrs by SYBR green dye based qRT-PCR analysis; type: cell-based
How it was run: (§3)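 LNCaP or VCaP cells exposed to vehicle (DMSO) or compound at 5 µM for 48 h; mRNA levels measured by qRT-PCR; mean ± s.e.m., n = 3; two-tailed Student's t-test.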

NCI-H1975 = experiment: Antiproliferative activity against human NCI-H1975 cells assessed as reduction in cell viability incubated for 72 hrs by cell-titer glo assay; type: functional, cell-based; conditions: NCI-H1975, 72 h
MCF7 = experiment: Antiproliferative activity against human MCF-7 cells assessed as reduction in cell viability incubated for 96 hrs by cell-titer glo assay; type: functional, cell-based; conditions: MCF7, 96 h
VCaP [9] = experiment: Inhibition of BET bromodomain in human VCaP cells assessed as suppression of full-length androgen receptor mRNA expression at 5 uM incubated for 48 hrs by SYBR green dye based qRT-PCR analysis; type: cell-based; how it was run: as §3
LNCaP C4-2B = experiment: Inhibition of colony formation in human LNCaP C4-2B cells incubated for 14 days by crystal violet staining based assay; type: functional, cell-based; conditions: dose 0.5-2 µM, time 14.0 day
How it was run: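 C4-2B cells cultured with vehicle (DMSO) or compound at 0.5, 1.0 or 2.0 μM for 14 days, then colonies stained and counted against vehicle.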

[10] = AUC in Sprague-Dawley rat at 2 mg/kg, iv by LC/MS analysis; type: ADME, organism-based; set-up: dose 2 mg/kg; conditions: in vivo; how it was run: as §2
CWR22R [11] = experiment: Inhibition of colony formation in human 22Rv1 cells at 0.5 uM incubated for 14 days by crystal violet staining based assay; type: functional, cell-based; conditions: time 14.0 day
How it was run: (§4)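 22Rv1 cells cultured with vehicle (DMSO) or compound at 0.5, 1.0 or 2.0 µM for 14 days, then stained and colonies assessed.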

HeLa = experiment: Antiproliferative activity against human HeLa cells assessed as reduction in cell viability incubated for 72 hrs by cell-titer glo assay; type: functional, cell-based
HT-29 = experiment: Antiproliferative activity against human HT-29 cells assessed as reduction in cell viability incubated for 120 hrs by cell-titer glo assay; type: functional, cell-based; conditions: HT-29, 120 h
U2OS = experiment: Antiproliferative activity against human U2OS cells assessed as reduction in cell viability incubated for 72 hrs by cell-titer glo assay; type: functional, cell-based
DU-145 = experiment: Antiproliferative activity against AR-negative human DU-145 cells assessed as reduction in cell viability incubated for 72 hrs by cell-titer glo assay; type: functional, cell-based; conditions: DU-145, 72 h
CWR22R [12] = experiment: Inhibition of colony formation in human 22Rv1 cells incubated for 14 days by crystal violet staining based assay; type: functional, cell-based; conditions: dose 0.5-2 µM, time 14.0 day; how it was run: as §4
A549 = experiment: Antiproliferative activity against human A549 cells assessed as reduction in cell viability incubated for 72 hrs by cell-titer glo assay; type: functional, cell-based; conditions: A549, 72 h
[13] = Toxicity in CB17/IcrHSD-Prkdc-SCID mouse xenografted with human LNCaP C4-2B cells assessed as effect on animal behaviour at 50 mg/kg, ip administered 5 times per week for 25 days; type: organism-based; conditions: in vivo, 600 h, time 25 day
How it was run: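 C4-2B xenograft mice randomized once tumors reached about 100 mm3. Vehicle or compound given i.p. at 50 mg/kg, five times per week, over a 25-day treatment period. Tolerability judged from body weight, tracked across treatment days, and from general behaviour.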

VCaP [14] = experiment: Inhibition of BET bromodomain in human VCaP cells assessed as suppression of PSA mRNA expression at 5 uM incubated for 48 hrs by SYBR green dye based qRT-PCR analysis; type: cell-based; how it was run: as §3

| Structure (SMILES) | ΔTm [1] | pIC50 (CWR22R [2]) | ΔTm [3] | ΔTm [4] | ΔTm [5] | ΔTm [6] | Cmax [7] | inhibition (VCaP [8]) | pIC50 (NCI-H1975) | pIC50 (MCF7) | inhibition (VCaP [9]) | inhibition (LNCaP C4-2B) | AUC [10] | inhibition (CWR22R [11]) | pIC50 (HeLa) | pIC50 (HT-29) | pIC50 (U2OS) | pIC50 (DU-145) | inhibition (CWR22R [12]) | pIC50 (A549) | further results |
| --- | --- | --- | --- | --- | --- | --- | --- | --- | --- | --- | --- | --- | --- | --- | --- | --- | --- | --- | --- | --- | --- |
| CNc1cc2onc(C)c2cc1NS(=O)(=O)c1cc(Br)ccc1OC | 9.2 °C | 5.17 | 6.5 °C | -0.8 °C | 2.6 °C | 5.1 °C | – | – | – | – | – | – | – | – | – | – | – | – | – | – | – |
| COc1cc2onc(C)c2cc1NS(=O)(=O)c1cc(Br)ccc1OC | 9.8 °C | 5.82 | 8.1 °C | -0.9 °C | 2.7 °C | 5.6 °C | 1390 ng/mL | Active | 5.60 | 6.00 | Active | Dose-dependent effect | 1170 ng·h/mL | Active | < 5.30 | 6.40 | < 5.30 | < 5.22 | Dose-dependent effect | < 5.30 | Activity [13]: Non-Toxic; inhibition (VCaP [14]): Active |
| Cc1noc2ccc(-c3nc4ccc(N5CCOC[C@@H]5C)cc4n3CC3CCCCC3)cc12 | 9.9 °C | 6.15 | 8.7 °C | -0.8 °C | -0.6 °C | 3.6 °C | 807 ng/mL | Active | < 5.30 | 6.00 | Active | Dose-dependent effect | 881 ng·h/mL | Active | < 5.30 | 6.40 | < 5.30 | < 5.22 | Dose-dependent effect | 5.60 | Activity [13]: Non-Toxic; inhibition (VCaP [14]): Active |
| Cc1noc2c(Br)cc(-c3nc4ccc(N5CCOCC5)cc4n3CC3CCCCC3)cc12 | 9.2 °C | 6.19 | 8.9 °C | -0.9 °C | -0.6 °C | 4.2 °C | – | – | – | – | – | – | – | – | – | – | – | – | – | – | – |
